Assay results reported in ChEMBL document CHEMBL4480455, “Anti-inflammatory Property of Imperatorin on Alveolar Macrophages and Inflammatory Lung Injury” (J Nat Prod, 2019).
Activity calls are given as the source filed them. The rule behind the calls is not given here.

Experiments:
[1] = biological target: Tyrosine-protein kinase JAK1 (Mus musculus) (UniProt P52332); experiment: Inhibition of zymosan-induced JAK1 phosphorylation in mouse MHS cells assessed as phosphorylated JAK1 level at 15 ug/ml by Western blot analysis relative to tubulin (reference value: 2.2); type: cell-based
Method in brief: (§1)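 MH-S cells pretreated, then stimulated with zymosan 10 μg/mL. Phospho-JAK1 (Y1022/1023), phospho-STAT3 (Y705) and phospho-IKKα/β detected by Western blot against total protein and tubulin. Zymosan time course 1–30 min for JAK1/STAT3 and 1–60 min for IKK. Normalized to control; mean ± SD, n≥3.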

[2] = biological target: T1, I-kappa-B kinase (Mus musculus) (UniProt Q60680+O88351+O88522); experiment: Inhibition of zymosan-induced IKK phosphorylation in mouse MHS cells by Western blot analysis; type: cell-based; method in brief: as §1
[3] = biological target: Signal transducer and activator of transcription 3 (Mus musculus) (UniProt P42227); experiment: Inhibition of zymosan-induced STAT3 phosphorylation in mouse MHS cells assessed as phosphorylated STAT3 level at 15 ug/ml by Western blot analysis relative to tubulin (reference value: 2.1); type: cell-based; method in brief: as §1
[4] = species on record: Mus musculus; experiment: Antiinflammatory activity in mouse MHS cells assessed as reduction in zymosan-induced COX2 protein expression preincubated for 30 mins followed by zymosan challenge and measured after 6 to 24 hrs by Western blotting analysis; type: functional, cell-based
[5] = biological target: T1, I-kappa-B kinase (Mus musculus); experiment: Inhibition of zymosan-induced IKK phosphorylation in mouse MHS cells assessed as phosphorylated IKK level at 15 ug/ml by Western blot analysis relative to tubulin (reference value: 1.8); type: cell-based; method in brief: as §1
[6] = system: Mus musculus; experiment: Antiinflammatory activity in zymosan induced C57BL/6 mouse model of lung injury assessed as reduction in PGE2 production in BALF at 4 mg/kg, ip pretreated for 3 days followed by zymosan challenge and measured after 24 hrs by ELISA; type: functional, organism-based
Method in brief: (§2)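 Male C57BL/6 mice, 25–30 g. Dosed i.p. daily for 3 days, then zymosan 4 mg/kg in 40 μL saline given by intratracheal instillation. After 24 h, BALF collected with five 0.2 mL PBS washes and centrifuged. Supernatant assayed for PGE2 and total protein. Cells counted by hemocytometer, and ≥300 cells on stained smears scored for differential counts. Left lung weighed, dried at 48 °C for 48 h, reweighed for wet/dry ratio.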

[7] = biological target: T1, I-kappa-B kinase (Mus musculus); experiment: Effect on IKK phosphorylation in mouse MHS cells assessed as phosphorylated IKK level at 15 ug/ml by Western blot analysis relative to tubulin (reference value: 1); type: cell-based
[8] = Cytotoxicity against mouse MHS cells assessed as effect on cell viability at 1.5 to 15 ug/ml measured after 30 mins by sulforhodamine B assay; type: cell-based; conditions: 0.5 h
[9] = species on record: Mus musculus; experiment: Antiinflammatory activity in mouse MHS cells assessed as reduction in zymosan-induced COX2 mRNA expression preincubated for 30 mins followed by zymosan challenge and measured after 6 to 24 hrs by TRIzol reagent based qRT-PCR analysis; type: functional, cell-based
Method in brief: (§3)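 MH-S alveolar macrophages grown in RPMI 1640 with 10% FBS at 37 °C and 5% CO2. Cells pretreated for 30 min, then given zymosan 10 μg/mL for 6 h. mRNA measured by SYBR Green real-time PCR (95 °C 10 min; 42 cycles of 95 °C 10 s, 60 °C 60 s) with actin as reference. Normalized to control; mean ± SD, n≥3.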

[10] = species on record: Mus musculus; experiment: Antiinflammatory activity in mouse MHS cells assessed as reduction in zymosan-induced TNFalpha mRNA expression preincubated for 30 mins followed by zymosan challenge and measured after 6 to 24 hrs by TRIzol reagent based qRT-PCR analysis; type: functional, cell-based; method in brief: as §3
[11] = system: Mus musculus; experiment: Antiinflammatory activity in zymosan induced C57BL/6 mouse model of lung injury assessed as reduction in thinkened basement membrane at 4 mg/kg, ip pretreated for 3 days followed by zymosan challenge and measured after 24 hrs by H and E staining based microscopic analysis; type: functional, organism-based
Method in brief: (§4)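 Male C57BL/6 mice dosed i.p. for 3 days, then given zymosan (4 mg/kg, i.t.) or saline. Lungs harvested 24 h later. Right lung fixed in 10% formalin, embedded in paraffin, cut into 5 μm sections, stained with H&E or Masson's trichrome and examined by microscopy. Collagen also measured by hydroxyproline assay on lung lysates. Mean ± SD, n≥4.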

[12] = species on record: Mus musculus; experiment: Antiinflammatory activity in mouse MHS cells assessed as reduction in zymosan-induced iNOS protein expression preincubated for 30 mins followed by zymosan challenge and measured after 6 to 24 hrs by Western blotting analysis; type: functional, cell-based
[13] = species on record: Mus musculus; experiment: Antiinflammatory activity in mouse MHS cells assessed as reduction in zymosan-induced PGE2 production at 1.5 to 15 ug/ml preincubated for 30 mins followed by zymosan challenge and measured after 6 to 24 hrs by ELISA; type: functional, cell-based
Method in brief: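 MH-S cells pretreated for 30 min, then given zymosan 10 μg/mL for 24 h. Supernatant PGE2 measured by competitive ELISA: acetylcholinesterase tracer plus monoclonal antibody, 4 °C for 18 h, Ellman's reagent development, absorbance at 405 nm. Mean ± SD, n≥3.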

[14] = species on record: Mus musculus; experiment: Antiinflammatory activity in mouse MHS cells assessed as reduction in zymosan-induced IL-6 mRNA expression preincubated for 30 mins followed by zymosan challenge and measured after 6 to 24 hrs by TRIzol reagent based qRT-PCR analysis; type: functional, cell-based; method in brief: as §3
[15] = biological target: Signal transducer and activator of transcription 3 (Mus musculus) (UniProt P42227); experiment: Inhibition of zymosan-induced STAT3 phosphorylation in mouse MHS cells preincubated for 30 mins followed by zymosan challenge and measured after 6 to 24 hrs by Western blot analysis; type: cell-based
[16] = species on record: Mus musculus; experiment: Antiinflammatory activity in mouse MHS cells assessed as reduction in zymosan-induced IL-6 protein expression at 1.5 to 15 ug/ml preincubated for 30 mins followed by zymosan challenge and measured after 6 to 24 hrs; type: functional, cell-based
Method in brief: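 MH-S cells pretreated for 30 min, then given zymosan 10 μg/mL for 24 h. IL-6 and TNFα protein in culture supernatant assessed by cytokine array. Values normalized to control; mean ± SD, n≥3.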

[17] = biological target: Tyrosine-protein kinase JAK1 (Mus musculus) (UniProt P52332); experiment: Inhibition of zymosan-induced JAK1 phosphorylation in mouse MHS cells assessed as phosphorylated JAK1 level at 1.5 ug/ml by Western blot analysis relative to tubulin (reference value: 2.2); type: cell-based; method in brief: as §1
[18] = system: Mus musculus; experiment: Antiinflammatory activity in zymosan induced C57BL/6 mouse model of lung injury assessed as reduction in collagen deposition at 4 mg/kg, ip pretreated for 3 days followed by zymosan challenge and measured after 24 hrs by hydroxyproline assay; type: functional, organism-based; method in brief: as §4
[19] = system: Mus musculus; experiment: Antiinflammatory activity in zymosan induced C57BL/6 mouse model of lung injury assessed as reduction in immune cell infiltration in BALF at 4 mg/kg, ip pretreated for 3 days followed by zymosan challenge and measured after 24 hrs by Diff-Quick staining based assay; type: functional, organism-based; method in brief: as §2
[20] = Antiinflammatory activity in mouse MHS cells assessed as reduction in zymosan-induced COX2 protein expression at 15 ug/ml preincubated for 30 mins followed by zymosan challenge and measured after 6 to 24 hrs by Western blotting analysis relative to control (reference value: 2.2 +/- 1.8); type: functional
[21] = Effect on COX2 protein expression in mouse MHS cells at 15 ug/ml after 30 mins by Western blotting analysis relative to tubulin (reference value: 1); type: ADME, cell-based; conditions: 0.5 h
[22] = Effect on iNOS protein expression in mouse MHS cells at 15 ug/ml after 30 mins by Western blotting analysis relative to tubulin (reference value: 1); type: ADME, cell-based; conditions: 0.5 h

Chain of Tyrosine-protein kinase JAK1 (Mus musculus) (P52332 whole entry): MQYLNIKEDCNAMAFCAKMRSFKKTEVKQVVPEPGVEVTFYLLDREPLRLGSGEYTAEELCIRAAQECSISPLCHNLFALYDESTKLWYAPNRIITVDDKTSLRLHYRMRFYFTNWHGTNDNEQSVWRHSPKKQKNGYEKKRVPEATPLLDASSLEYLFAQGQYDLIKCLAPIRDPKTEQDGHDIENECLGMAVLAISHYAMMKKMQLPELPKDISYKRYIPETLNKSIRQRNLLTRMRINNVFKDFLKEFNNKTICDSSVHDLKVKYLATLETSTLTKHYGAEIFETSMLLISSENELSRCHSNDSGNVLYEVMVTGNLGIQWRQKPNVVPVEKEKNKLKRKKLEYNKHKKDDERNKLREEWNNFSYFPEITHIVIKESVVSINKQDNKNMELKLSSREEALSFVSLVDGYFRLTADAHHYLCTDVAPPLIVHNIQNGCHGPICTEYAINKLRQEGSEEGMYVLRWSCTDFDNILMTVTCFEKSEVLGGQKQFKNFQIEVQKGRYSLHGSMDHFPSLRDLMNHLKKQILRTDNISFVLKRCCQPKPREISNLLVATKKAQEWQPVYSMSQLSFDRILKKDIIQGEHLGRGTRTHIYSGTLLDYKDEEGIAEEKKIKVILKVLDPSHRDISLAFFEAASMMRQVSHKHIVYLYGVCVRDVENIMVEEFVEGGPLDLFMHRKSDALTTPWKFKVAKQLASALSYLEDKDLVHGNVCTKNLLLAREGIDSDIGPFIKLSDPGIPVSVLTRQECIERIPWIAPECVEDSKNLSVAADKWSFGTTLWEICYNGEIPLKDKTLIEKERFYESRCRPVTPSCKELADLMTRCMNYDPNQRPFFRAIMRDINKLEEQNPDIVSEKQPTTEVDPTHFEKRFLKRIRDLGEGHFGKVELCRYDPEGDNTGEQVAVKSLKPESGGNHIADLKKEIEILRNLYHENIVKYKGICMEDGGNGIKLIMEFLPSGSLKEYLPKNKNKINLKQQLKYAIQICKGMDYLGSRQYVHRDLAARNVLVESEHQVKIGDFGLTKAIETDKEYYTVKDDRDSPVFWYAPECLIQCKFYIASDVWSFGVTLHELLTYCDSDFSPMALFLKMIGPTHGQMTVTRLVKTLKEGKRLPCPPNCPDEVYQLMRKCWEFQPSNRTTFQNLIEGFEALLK
Chain of Signal transducer and activator of transcription 3 (Mus musculus) (P42227 whole entry): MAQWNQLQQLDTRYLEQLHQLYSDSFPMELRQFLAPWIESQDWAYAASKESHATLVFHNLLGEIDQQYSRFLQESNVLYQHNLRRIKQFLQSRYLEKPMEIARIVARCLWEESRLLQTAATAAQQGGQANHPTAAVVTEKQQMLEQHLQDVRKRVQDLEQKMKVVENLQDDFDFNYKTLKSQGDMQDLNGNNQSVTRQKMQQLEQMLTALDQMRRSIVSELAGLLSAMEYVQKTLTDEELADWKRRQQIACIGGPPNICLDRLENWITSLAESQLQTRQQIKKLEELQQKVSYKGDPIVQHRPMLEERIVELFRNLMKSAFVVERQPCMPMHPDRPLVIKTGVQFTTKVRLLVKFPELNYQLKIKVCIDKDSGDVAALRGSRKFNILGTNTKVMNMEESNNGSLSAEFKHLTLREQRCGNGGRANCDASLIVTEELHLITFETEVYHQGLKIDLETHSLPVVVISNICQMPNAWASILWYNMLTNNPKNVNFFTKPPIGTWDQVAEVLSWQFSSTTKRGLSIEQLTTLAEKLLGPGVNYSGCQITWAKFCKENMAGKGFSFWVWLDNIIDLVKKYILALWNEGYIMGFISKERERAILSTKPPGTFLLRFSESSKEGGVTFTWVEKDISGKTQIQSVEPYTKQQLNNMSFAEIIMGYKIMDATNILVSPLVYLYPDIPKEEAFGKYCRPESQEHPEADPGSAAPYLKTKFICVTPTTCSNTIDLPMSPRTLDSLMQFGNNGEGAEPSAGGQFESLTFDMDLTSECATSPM

Compound: CC(C)=CCOc1c2occc2cc2ccc(=O)oc12 [PENTOSALEN]
- fold change (FC) [1]: 1.3
- inhibition [2]: Dose-dependent effect
- fold change (FC) [3]: 1.3
- Activity [4]: Dose-dependent effect
- fold change (FC) [5]: 1
- Activity [6]: Active
- fold change (FC) [7]: 1
- Activity [8]: Non-Toxic
- Activity [9]: Dose-dependent effect
- Activity [10]: Dose-dependent effect
- Activity [11]: Active
- Activity [12]: Dose-dependent effect
- Activity [13]: Active
- Activity [14]: Dose-dependent effect
- inhibition [15]: Dose-dependent effect
- Activity [16]: Active
- fold change (FC) [17]: 2.2
- Activity [18]: Active
- Activity [19]: Active
- fold change (FC) [20]: 1.8
- fold change (FC) [21]: 0.7
- fold change (FC) [22]: 0.9
